Results published in ChEMBL document CHEMBL1127395, “Synthesis and antimicrobial activity of novel 3-[(aminopyrimidiniumyl)thio]methyl cephalosporins” (1994).
Converted amounts (≈) assume the structure as drawn.

Columns and labels:
Escherichia coli = assay: In vitro minimum inhibitory concentration for Escherichia coli (ATCC-10536) by agar dilution method; type: functional; conditions: Escherichia coli; read-out: MIC
Procedure, shortened: (§1)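 Two-fold serial dilutions of each compound dispersed in Mueller-Hinton agar; plates spot-inoculated with 2 μL of standard test strain at 10^7 CFU/mL, incubated 37 °C for 20 h; MIC read as lowest concentration inhibiting growth.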

Serratia marcescens = assay: In vitro minimum inhibitory concentration for Serratia marcescens (ATCC-27117) by agar dilution method; type: functional; conditions: Serratia marcescens; read-out: MIC; procedure, shortened: as §1
Pseudomonas aeruginosa [1] = assay: In vitro minimum inhibitory concentration for Pseudomonas aeruginosa (ATCC 10145) by agar dilution method; type: functional; procedure, shortened: as §1
Enterobacter cloacae = assay: In vitro minimum inhibitory concentration for Enterobacter cloacae (ATCC-27508) by agar dilution method; type: functional; conditions: Enterobacter cloacae; read-out: MIC; procedure, shortened: as §1
Salmonella typhimurium = assay: In vitro minimum inhibitory concentration for Salmonella Typhimurium (ATCC-14028) by agar dilution method; type: functional, Salmonella enterica subsp. enterica serovar Typhimurium; conditions: Salmonella enterica; read-out: MIC; procedure, shortened: as §1
Klebsiella aerogenes = assay: In vitro minimum inhibitory concentration for Enterobacter aerogenes (ATCC-29751) by agar dilution method; type: functional; conditions: Klebsiella aerogenes; read-out: MIC; procedure, shortened: as §1
Citrobacter freundii = assay: In vitro minimum inhibitory concentration for Citrobacter freundii (ATCC-8090) by agar dilution method; type: functional; conditions: Citrobacter freundii; read-out: MIC; procedure, shortened: as §1
Proteus vulgaris = assay: In vitro minimum inhibitory concentration for Proteus vulgaris (ATCC-6059) by agar dilution method; type: functional; conditions: Proteus vulgaris; read-out: MIC; procedure, shortened: as §1
Klebsiella pneumoniae = assay: In vitro minimum inhibitory concentration for Klebsiella pneumoniae (ATCC-10031) by agar dilution method; type: functional; conditions: Klebsiella pneumoniae; read-out: MIC
Staphylococcus aureus = assay: In vitro minimum inhibitory concentration for Staphylococcus aureus (ATCC 6538p) by agar dilution method; type: functional; conditions: Staphylococcus aureus, ATCC 6538p; read-out: MIC; procedure, shortened: as §1
Pseudomonas aeruginosa [2] = assay: In vitro minimum inhibitory concentration for Pseudomonas aeruginosa (ATCC-27853) by agar dilution method; type: functional; conditions: Pseudomonas aeruginosa; read-out: MIC; procedure, shortened: as §1
[3] = tested on: Staphylococcus epidermidis; assay: In vitro minimum inhibitory concentration for Staphylococcus epidermidis (ATCC-12228) by agar dilution method; type: functional; conditions: Staphylococcus epidermidis; read-out: MIC; procedure, shortened: as §1

| Compound | MIC (Escherichia coli) [µg/mL] | MIC (Serratia marcescens) [µg/mL] | MIC (Pseudomonas aeruginosa [1]) [µg/mL] | MIC (Enterobacter cloacae) [µg/mL] | MIC (Salmonella typhimurium) [µg/mL] | MIC (Klebsiella aerogenes) [µg/mL] | MIC (Citrobacter freundii) [µg/mL] | MIC (Proteus vulgaris) [µg/mL] | MIC (Klebsiella pneumoniae) [µg/mL] | MIC (Staphylococcus aureus) [µg/mL] | MIC (Pseudomonas aeruginosa [2]) [µg/mL] | MIC [3] [µg/mL] |
| --- | --- | --- | --- | --- | --- | --- | --- | --- | --- | --- | --- | --- |
| Cc1c(N)nc(SCC2=C(C(=O)[O-])N3C(=O)C(NC(=O)/C(=N\OC(C)(C)C(=O)O)c4cnc(N)s4)C3SC2)[n+]2ncn(C)c12 (stereo not given) | 0.13 (≈ 0.196 µM) | 0.25 (≈ 0.377 µM) | 4 (≈ 6.04 µM) | 0.02 (≈ 0.0302 µM) | 0.25 (≈ 0.377 µM) | 1 (≈ 1.51 µM) | 0.06 (≈ 0.0905 µM) | 0.06 (≈ 0.0905 µM) | 0.06 (≈ 0.0905 µM) | 8 (≈ 12.1 µM) | 2 (≈ 3.02 µM) | 2 (≈ 3.02 µM) |
| Cn1c(O)c[n+]2c(SCC3=C(C(=O)[O-])N4C(=O)C(NC(=O)/C(=N\OC(C)(C)C(=O)O)c5cnc(N)s5)C4SC3)nc(N)cc12 (stereo not given) | 0.13 (≈ 0.196 µM) | 0.5 (≈ 0.753 µM) | 4 (≈ 6.03 µM) | 0.03 (≈ 0.0452 µM) | 0.5 (≈ 0.753 µM) | 4 (≈ 6.03 µM) | 0.25 (≈ 0.377 µM) | 0.06 (≈ 0.0904 µM) | 0.13 (≈ 0.196 µM) | 16 (≈ 24.1 µM) | 4 (≈ 6.03 µM) | 4 (≈ 6.03 µM) |
| Cn1cc[n+]2c(SCC3=C(C(=O)[O-])N4C(=O)C(NC(=O)/C(=N\OC(C)(C)C(=O)O)c5cnc(N)s5)C4SC3)nc(N3CCOCC3)cc12 (stereo not given) | 0.25 (≈ 0.348 µM) | 0.5 (≈ 0.697 µM) | 8 (≈ 11.1 µM) | 0.06 (≈ 0.0836 µM) | 0.5 (≈ 0.697 µM) | 8 (≈ 11.1 µM) | 0.5 (≈ 0.697 µM) | 0.25 (≈ 0.348 µM) | 0.25 (≈ 0.348 µM) | 8 (≈ 11.1 µM) | 4 (≈ 5.57 µM) | 2 (≈ 2.79 µM) |
| CC(C)(O/N=C(\C(=O)NC1C(=O)N2C(C(=O)[O-])=C(CSc3nc(N)cc(N)[n+]3-c3ccc(Cl)cc3)CSC12)c1cnc(N)s1)C(=O)O (stereo not given) | 0.25 (≈ 0.347 µM) | 1 (≈ 1.39 µM) | 4 (≈ 5.55 µM) | 0.13 (≈ 0.181 µM) | 0.5 (≈ 0.694 µM) | 1 (≈ 1.39 µM) | 0.25 (≈ 0.347 µM) | 0.25 (≈ 0.347 µM) | 0.13 (≈ 0.181 µM) | 4 (≈ 5.55 µM) | 2 (≈ 2.78 µM) | 2 (≈ 2.78 µM) |
| Cc1cccc(C)c1-[n+]1c(N)cc(N)nc1SCC1=C(C(=O)[O-])N2C(=O)C(NC(=O)/C(=N\OC(C)(C)C(=O)O)c3cnc(N)s3)C2SC1 (stereo not given) | 0.5 (≈ 0.7 µM) | 2 (≈ 2.8 µM) | 8 (≈ 11.2 µM) | 0.25 (≈ 0.35 µM) | 2 (≈ 2.8 µM) | 2 (≈ 2.8 µM) | 1 (≈ 1.4 µM) | 0.5 (≈ 0.7 µM) | 0.25 (≈ 0.35 µM) | 4 (≈ 5.6 µM) | 4 (≈ 5.6 µM) | 2 (≈ 2.8 µM) |

Next, values leading:

| MIC (Escherichia coli) [µg/mL] | MIC (Serratia marcescens) [µg/mL] | MIC (Pseudomonas aeruginosa [1]) [µg/mL] | MIC (Enterobacter cloacae) [µg/mL] | MIC (Salmonella typhimurium) [µg/mL] | MIC (Klebsiella aerogenes) [µg/mL] | MIC (Citrobacter freundii) [µg/mL] | MIC (Proteus vulgaris) [µg/mL] | MIC (Klebsiella pneumoniae) [µg/mL] | MIC (Staphylococcus aureus) [µg/mL] | MIC (Pseudomonas aeruginosa [2]) [µg/mL] | MIC [3] [µg/mL] | Compound |
| --- | --- | --- | --- | --- | --- | --- | --- | --- | --- | --- | --- | --- |
| 0.25 (≈ 0.41 µM) | 0.5 (≈ 0.82 µM) | 4 (≈ 6.56 µM) | 0.25 (≈ 0.41 µM) | 0.5 (≈ 0.82 µM) | 2 (≈ 3.28 µM) | 1 (≈ 1.64 µM) | 0.031 (≈ 0.0508 µM) | 0.25 (≈ 0.41 µM) | 32 (≈ 52.5 µM) | 2 (≈ 3.28 µM) | 8 (≈ 13.1 µM) | CC(C)(O/N=C(\C(=O)NC1C(=O)N2C(C(=O)O)=C(CSc3nc(N)cc(N)n3)CSC12)c1cnc(N)s1)C(=O)O (stereo not given) |
| 4 (≈ 6.54 µM) | 4 (≈ 6.54 µM) | 32 (≈ 52.3 µM) | 1 (≈ 1.63 µM) | 8 (≈ 13.1 µM) | 32 (≈ 52.3 µM) | 8 (≈ 13.1 µM) | 0.25 (≈ 0.409 µM) | 2 (≈ 3.27 µM) | > 128 | 32 (≈ 52.3 µM) | > 128 | CC(C)(O/N=C(\C(=O)NC1C(=O)N2C(C(=O)O)=C(CSc3nc(O)cc(O)n3)CSC12)c1cnc(N)s1)C(=O)O (stereo not given) |
| 0.13 (≈ 0.2 µM) | 0.25 (≈ 0.385 µM) | 4 (≈ 6.16 µM) | 0.03 (≈ 0.0462 µM) | 0.5 (≈ 0.77 µM) | 2 (≈ 3.08 µM) | 0.13 (≈ 0.2 µM) | 0.13 (≈ 0.2 µM) | 0.06 (≈ 0.0923 µM) | 4 (≈ 6.16 µM) | 2 (≈ 3.08 µM) | 2 (≈ 3.08 µM) | CC(C)(O/N=C(\C(=O)NC1C(=O)N2C(C(=O)[O-])=C(CSc3nc(N)cc(N)[n+]3C3CC3)CSC12)c1cnc(N)s1)C(=O)O (stereo not given) |
| 0.5 (≈ 0.783 µM) | 1 (≈ 1.57 µM) | 8 (≈ 12.5 µM) | 0.13 (≈ 0.204 µM) | 1 (≈ 1.57 µM) | 16 (≈ 25.1 µM) | 0.5 (≈ 0.783 µM) | 0.03 (≈ 0.047 µM) | 0.25 (≈ 0.391 µM) | 32 (≈ 50.1 µM) | 8 (≈ 12.5 µM) | 16 (≈ 25.1 µM) | CN[n+]1c(N)cc(N)nc1SCC1=C(C(=O)[O-])N2C(=O)C(NC(=O)/C(=N\OC(C)(C)C(=O)O)c3cnc(N)s3)C2SC1 (stereo not given) |
| 8 (≈ 13.4 µM) | 16 (≈ 26.9 µM) | > 128 | 4 (≈ 6.72 µM) | 64 (≈ 107 µM) | 32 (≈ 53.7 µM) | 8 (≈ 13.4 µM) | 2 (≈ 3.36 µM) | 8 (≈ 13.4 µM) | > 128 | > 128 | > 128 | CC(C)(O/N=C(\C(=O)NC1C(=O)N2C(C(=O)O)=C(CSc3nccc(O)n3)CSC12)c1cnc(N)s1)C(=O)O (stereo not given) |
